# “Also recorded” adds a separate entry of the source. Like-named read-outs stand apart in the source and are kept apart here.
# What was measured:
# [1] = tested on: hyperthermia‐induced seizures in Scn1a +/− mice; settings: cited from earlier work
# [2] = tested on: hyperthermia‐induced seizures in Scn1a +/− mice; assay: Hyperthermia-induced seizures in Scn1a+/− mice; type: in vivo, mouse; settings: for Effective (anticonvulsant) dose against hyperthermia-induced seizures: i.p.
# How it was run: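 Male and female Scn1a+/− F1 mice (congenic 129S6 heterozygotes × C57BL/6J), P14–16, got a single i.p. dose of vehicle or test compound, n = 12–18. Pretreatment time was set per compound from time-to-peak data (15–120 min), with matched vehicle controls. A rectal probe went in 15 min before, followed by 5-min acclimation. Core temperature was raised 0.5°C every 2 min until the first clonic convulsion with loss of posture, or to 42.5°C held 3 min. Thresholds were compared by log-rank Mantel–Cox.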
# [3] = Solubility of dosing preparations; type: physicochemical; settings: for State of dosing preparation: ethanol:Tween 80:saline (1:1:18), 10 ml·kg−1, CBGV 100, CBDV 60, CBG 30 mg·kg−1; for Aqueous solubility: reason for not testing 100 mg·kg−1
# [4] = tested on: 6‐Hz threshold test, Swiss male mice; assay: 6-Hz threshold test; type: in vivo, mouse; settings: n = 12; for CC50 vs vehicle, 6-Hz threshold test: 45 min pretreatment
# [5] = target: T1, concatenated human γ2–β2–α1–β2–α1 GABA receptor (Homo sapiens, UniProt P14867+P18507+P47870); assay: Two-electrode voltage clamp, GABA-evoked currents in Xenopus oocytes; type: cell-based
# T1 sequence (P14867 28-456): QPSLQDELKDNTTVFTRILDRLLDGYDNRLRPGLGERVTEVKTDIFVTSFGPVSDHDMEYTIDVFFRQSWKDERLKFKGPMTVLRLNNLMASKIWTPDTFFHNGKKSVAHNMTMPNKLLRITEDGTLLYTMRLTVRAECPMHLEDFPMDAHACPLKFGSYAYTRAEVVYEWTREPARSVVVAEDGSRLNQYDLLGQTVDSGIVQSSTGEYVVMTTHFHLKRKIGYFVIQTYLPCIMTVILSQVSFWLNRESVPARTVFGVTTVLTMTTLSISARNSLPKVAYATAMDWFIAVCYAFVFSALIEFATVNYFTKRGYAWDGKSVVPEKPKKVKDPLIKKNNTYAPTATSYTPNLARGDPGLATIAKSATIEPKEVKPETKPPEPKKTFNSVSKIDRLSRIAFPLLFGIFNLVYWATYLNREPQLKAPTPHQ
# T1 sequence (P47870 26-512): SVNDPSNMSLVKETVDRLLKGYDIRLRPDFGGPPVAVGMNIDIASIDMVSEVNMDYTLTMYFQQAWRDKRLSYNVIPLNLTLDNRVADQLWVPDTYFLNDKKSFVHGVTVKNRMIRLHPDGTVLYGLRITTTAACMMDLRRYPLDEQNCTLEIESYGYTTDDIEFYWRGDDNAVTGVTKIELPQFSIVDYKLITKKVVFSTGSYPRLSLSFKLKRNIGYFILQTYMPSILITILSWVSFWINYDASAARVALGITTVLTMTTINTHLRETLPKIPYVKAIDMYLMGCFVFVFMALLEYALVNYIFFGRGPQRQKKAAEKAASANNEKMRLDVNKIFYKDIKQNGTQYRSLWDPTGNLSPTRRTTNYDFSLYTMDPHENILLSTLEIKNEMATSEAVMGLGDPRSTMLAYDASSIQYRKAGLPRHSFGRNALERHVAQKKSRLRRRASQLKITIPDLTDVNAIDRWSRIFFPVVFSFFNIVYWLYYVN
# T1 sequence (P18507 40-475): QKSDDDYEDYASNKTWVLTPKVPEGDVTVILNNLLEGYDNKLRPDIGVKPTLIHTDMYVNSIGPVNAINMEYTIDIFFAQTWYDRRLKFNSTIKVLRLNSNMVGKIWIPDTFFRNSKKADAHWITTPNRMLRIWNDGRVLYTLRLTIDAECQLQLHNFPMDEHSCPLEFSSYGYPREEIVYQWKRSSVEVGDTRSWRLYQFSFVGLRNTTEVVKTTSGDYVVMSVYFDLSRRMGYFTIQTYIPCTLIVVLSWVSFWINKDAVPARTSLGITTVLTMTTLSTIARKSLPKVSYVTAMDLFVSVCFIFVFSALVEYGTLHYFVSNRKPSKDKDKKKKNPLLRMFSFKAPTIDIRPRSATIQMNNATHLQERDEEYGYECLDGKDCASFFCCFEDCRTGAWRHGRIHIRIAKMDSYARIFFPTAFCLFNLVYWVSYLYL
# How it was run: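 Two-electrode voltage clamp used Xenopus oocytes expressing concatenated human γ2–β2–α1–β2–α1 receptors. GABA (15 μM) was applied three times with 7–12 min washout, and currents were normalised to the mean of the last two applications. Preincubation was 60 s. Per cent modulation came from a published equation, and the Hill equation fit gave Imax and EC50, n = 5.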
# [6] = target: T1, concatenated human γ2–β2–α1–β2–α1 GABA receptor; assay: GABAA receptor desensitization assay in Xenopus oocytes; type: cell-based; settings: 10 μM CBGA, 180-s preincubation, 1 mM GABA; 103 ± 3% without preincubation
# [7] = target: T2, GPR55 (Homo sapiens, UniProt Q9Y2T6); assay: GPR55 ERK phosphorylation assay in HEK293 cells; type: cell-based; settings: for EC80 concentration for GPR55 activation (pERK): agonist alone
# T2 sequence (Q9Y2T6 whole entry): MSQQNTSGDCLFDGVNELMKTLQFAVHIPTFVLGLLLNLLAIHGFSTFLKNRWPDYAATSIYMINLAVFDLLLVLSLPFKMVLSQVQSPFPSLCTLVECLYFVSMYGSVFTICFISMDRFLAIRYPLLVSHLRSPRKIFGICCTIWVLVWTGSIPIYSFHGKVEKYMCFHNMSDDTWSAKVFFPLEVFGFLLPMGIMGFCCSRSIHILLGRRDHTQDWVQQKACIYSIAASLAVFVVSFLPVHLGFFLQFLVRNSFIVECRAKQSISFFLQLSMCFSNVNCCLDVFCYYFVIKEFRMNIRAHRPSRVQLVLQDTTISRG
# [8] = target: human TRPV1 (Homo sapiens, UniProt Q8NER1); assay: TRPV1 intracellular calcium assay; type: cell-based
# Sequence of human TRPV1 (Q8NER1 whole entry): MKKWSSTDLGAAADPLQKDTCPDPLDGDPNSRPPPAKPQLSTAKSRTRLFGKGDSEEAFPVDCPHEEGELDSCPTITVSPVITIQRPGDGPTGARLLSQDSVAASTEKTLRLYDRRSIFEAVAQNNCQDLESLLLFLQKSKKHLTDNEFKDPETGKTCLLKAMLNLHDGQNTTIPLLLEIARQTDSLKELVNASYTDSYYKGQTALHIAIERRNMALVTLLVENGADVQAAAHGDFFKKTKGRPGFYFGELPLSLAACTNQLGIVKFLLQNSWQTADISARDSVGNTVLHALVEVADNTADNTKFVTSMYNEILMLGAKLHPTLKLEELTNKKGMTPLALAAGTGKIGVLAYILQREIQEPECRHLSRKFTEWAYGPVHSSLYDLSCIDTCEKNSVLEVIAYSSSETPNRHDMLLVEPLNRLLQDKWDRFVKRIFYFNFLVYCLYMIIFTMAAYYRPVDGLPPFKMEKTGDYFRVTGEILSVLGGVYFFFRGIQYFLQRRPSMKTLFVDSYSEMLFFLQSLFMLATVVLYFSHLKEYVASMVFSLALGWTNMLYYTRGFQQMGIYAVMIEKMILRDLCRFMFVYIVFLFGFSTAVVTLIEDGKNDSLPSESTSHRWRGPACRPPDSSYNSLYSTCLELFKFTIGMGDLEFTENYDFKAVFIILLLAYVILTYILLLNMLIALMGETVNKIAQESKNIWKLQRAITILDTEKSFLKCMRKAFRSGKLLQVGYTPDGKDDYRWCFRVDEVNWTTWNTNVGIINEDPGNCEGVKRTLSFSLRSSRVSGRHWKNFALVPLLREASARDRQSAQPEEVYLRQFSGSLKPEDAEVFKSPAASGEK
# [9] = ref Anderson, Low, et al., 2019; cited from earlier work
# [10] = target: T2, GPR55; assay: Eurofins DiscoverX PathHunter β-arrestin GPCR screen, GPR55; type: cell-based; settings: 3 μM
# [11] = target: cannabinoid CB2 receptor (Homo sapiens, UniProt P34972); assay: Eurofins DiscoverX PathHunter β-arrestin GPCR screen, CB2; type: cell-based; settings: 3 μM
# Sequence of cannabinoid CB2 receptor (P34972 whole entry): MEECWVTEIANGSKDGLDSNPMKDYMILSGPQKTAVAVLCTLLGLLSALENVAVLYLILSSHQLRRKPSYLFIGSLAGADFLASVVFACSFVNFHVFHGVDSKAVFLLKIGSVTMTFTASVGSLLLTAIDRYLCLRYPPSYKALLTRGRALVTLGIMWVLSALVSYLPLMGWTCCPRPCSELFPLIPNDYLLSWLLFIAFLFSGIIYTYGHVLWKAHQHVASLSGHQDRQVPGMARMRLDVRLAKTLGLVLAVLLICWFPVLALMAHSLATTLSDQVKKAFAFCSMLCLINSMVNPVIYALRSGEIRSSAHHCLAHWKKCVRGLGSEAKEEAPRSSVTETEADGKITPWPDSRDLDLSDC
# [12] = target: cannabinoid CB1 receptor (Homo sapiens, UniProt P21554); assay: Eurofins DiscoverX PathHunter β-arrestin GPCR screen, CB1; type: cell-based; settings: 3 μM
# Sequence of cannabinoid CB1 receptor (P21554 whole entry): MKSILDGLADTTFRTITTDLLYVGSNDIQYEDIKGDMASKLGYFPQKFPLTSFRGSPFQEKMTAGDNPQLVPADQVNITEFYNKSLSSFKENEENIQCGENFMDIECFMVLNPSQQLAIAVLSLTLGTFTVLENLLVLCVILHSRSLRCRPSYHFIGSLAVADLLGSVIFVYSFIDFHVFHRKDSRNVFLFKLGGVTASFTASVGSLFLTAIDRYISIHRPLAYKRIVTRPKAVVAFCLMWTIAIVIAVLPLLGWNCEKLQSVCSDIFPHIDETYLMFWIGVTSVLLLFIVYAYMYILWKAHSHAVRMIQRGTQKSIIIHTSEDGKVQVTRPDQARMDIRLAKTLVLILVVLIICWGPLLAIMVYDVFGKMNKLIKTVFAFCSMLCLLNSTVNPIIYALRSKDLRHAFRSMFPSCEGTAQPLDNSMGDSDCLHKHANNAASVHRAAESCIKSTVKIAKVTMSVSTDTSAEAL
# [13] = tested on: 168 GPCRs and 74 orphan GPCRs; assay: Eurofins DiscoverX PathHunter β-arrestin GPCR screen; type: cell-based; settings: 3 μM
# [14] = tested on: spontaneous GTCS and survival of Scn1a +/− mice; assay: Spontaneous seizures; type: in vivo, mouse
# How it was run: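 Male and female Scn1a+/− mice were primed with one hyperthermia-induced seizure at P18. They were cooled on a pad to a 37°C core temperature at the onset of clonic convulsion. Test compound was then given subchronically in chow. Spontaneous GTCS were counted blind from continuous video over 60 h, and dosing continued to P30 for survival. Seizure-free proportion was analysed by Fisher's exact test; frequency by one-way ANOVA with Dunnett's test.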
# [15] = Plasma concentrations in experimental Scn1a+/− mice; type: in vivo, mouse
# How it was run: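 Acute cohorts (n = 5–10) were anaesthetised with isoflurane directly after the hyperthermia protocol, and whole blood was taken by cardiac puncture. Plasma was stored at −80°C. Subchronic cohorts received drug orally in chow, with plasma collected on P31 within 30 min of lights on. Clobazam pretreatment was 30 min and test compound pretreatment 45 min before the hyperthermia time point.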
# [16] = tested on: Scn1a +/− mice; settings: ref Hawkins et al., 2017; Luszczki et al., 2003; Miller et al., 1986; cited from earlier work
# [17] = tested on: MES‐induced seizures; settings: ref Hawkins et al., 2017; Luszczki et al., 2003; Miller et al., 1986; cited from earlier work
# [18] = tested on: MES threshold test, Swiss male mice; assay: Maximal electroshock; type: in vivo, mouse; settings: 300 mg·kg−1, 15 min prior, n = 12
# How it was run: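 Swiss male mice, n = 12; the positive control was given 15 min before shock. Corneal electroshocks were 60 Hz, 0.4 s, 0.5-ms rectangular pulses, starting at 50 mA. A blinded observer scored GTCS with full hindlimb extension (hindlimbs at 180° to torso).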
# [19] = tested on: pentylenetetrazole (PTZ)‐induced seizures; settings: ref Hill et al., 2010; cited from earlier work
# [20] = Scn1a+/− mice, ref Anderson et al., 2021
# [21] = 30 mg·kg−1 single i.p., Scn1a+/− mice P14–16
# [22] = 100 mg·kg−1 single i.p., Scn1a+/− mice P14–16
# [23] = over all doses tested, single i.p., Scn1a+/− mice P14–16
# [24] = acute i.p., CBGA 30 mg·kg−1 + clobazam 1 mg·kg−1
compound,measurement,setting,value
"CCCCCc1cc2c(c(O)c1C(=O)O)C=CC(C)(CCC=C(C)C)O2 (stereo not drawn) [CBCA, cannabichromenic acid]",Effect against hyperthermia-induced seizures,[1]; [20],anticonvulsant effects
"CCCc1cc2c(c(O)c1C(=O)O)C=CC(C)(CCC=C(C)C)O2 (stereo not drawn) [CBCVA, cannabichromevarinic acid]",Effect against hyperthermia-induced seizures,[1]; [20],anticonvulsant effects
"C=C(C)[C@@H]1CCC(C)=C[C@H]1c1c(O)cc(CCCCC)cc1O [CBD, cannabidiol]",Effect against hyperthermia-induced seizures,"[1]; 100 mg·kg−1, ref Anderson, Absalom, et al., 2019, Anderson et al., 2020, Kaplan et al., 2017",anticonvulsant
"C=C(C)[C@@H]1CCC(C)=C[C@H]1c1c(O)cc(CCC)cc1O [CBDV, cannabidivarin]",Temperature threshold for GTCS induced by hyperthermia vs vehicle,[2]; [21],increase in GTCS temperature threshold
same,State of dosing preparation,[3],near solubility limits
same,Aqueous solubility,[3],poor aqueous solubility
"C=C(C)[C@@H]1CCC(C)=C[C@H]1c1c(O)cc(CCC)c(C(=O)O)c1O [CBDVA, cannabidivarinic acid]",Temperature threshold for GTCS induced by hyperthermia vs vehicle,[2]; [22],significantly elevated
same,Effective (anticonvulsant) dose against hyperthermia-induced seizures,[2]; Scn1a+/− mice,100 mg/kg
"CCCCCc1cc(O)c(C/C=C(\C)CCC=C(C)C)c(O)c1 [CBG, cannabigerol]",Mice seizure free (protected from GTCS),"[2]; 0.3 mg·kg−1 i.p., n = 12–18 per group",four
same,Temperature threshold for GTCS induced by hyperthermia vs vehicle,[2]; [23],Neither cannabigerol (CBG) nor cannabigerivarin (CBGV) affected thresholds
same,State of dosing preparation,[3],near solubility limits
same,Aqueous solubility,[3],poor aqueous solubility
"CCCCCc1cc(O)c(C/C=C(\C)CCC=C(C)C)c(O)c1C(=O)O [CBGA, cannabigerolic acid]","CC50 vs vehicle, 6-Hz threshold test",[4]; 10 mg·kg−1 i.p.,significantly lower
same,"CC50 vs vehicle, 6-Hz threshold test",[4]; 30 mg·kg−1 i.p.,significantly lower
same,"CC50 vs vehicle, 6-Hz threshold test",[4]; 100 mg·kg−1 i.p.,did not differ from vehicle
same,Modulation of GABA-evoked currents at high concentration,"[5]; 30 μM CBGA, GABA 15 μM",substantially reduced
same,EC50,"[5]; EC50, positive modulation of GABA-evoked currents, GABA 15 μM",0.91 µM
same,Emax,[5]; read-out: Maximum modulation of GABA-evoked peak currents (E max),271 ± 40%
same,Peak GABA current after preincubation (percentage of GABA response),[6],31 ± 11%
same,IC50,"[7]; IC50, inhibition of GPR55 activation, rounded value of the discussion",~5 µM
same,IC50,"[7]; IC50, inhibition of LPI-mediated GPR55 activity (pERK), LPI 4 μM (EC80)",5.7 µM
same,IC50,"[7]; IC50, inhibition of ML-186-mediated GPR55 activity (pERK), ML-186 0.45 μM (EC80)",4.8 µM
same,Mode of antagonism at GPR55,[7]; ML-186 concentration–response curves with varying CBGA,non‐competitive antagonist
same,IC50,[8],22 µM
same,Non-specific calcium influx,"[8]; 30 and 100 μM CBGA, wildtype and TRPV1-expressing cells",non‐specific increase in intracellular calcium
same,Agonist activity at TRPV1,[8]; calcium influx,did not display agonist activity
same,Brain penetration,[9],2%
same,Brain–plasma ratio,[9],0.02
same,Agonist activity at GPR55,[10],not an agonist
same,Effect at cannabinoid CB2 receptor,[11],did not affect
same,Effect at cannabinoid CB1 receptor,[12],did not affect
same,Agonist or antagonist activity at 242 GPCRs,[13],No agonist or antagonist activity
same,Temperature threshold for GTCS induced by hyperthermia vs vehicle,[2]; [21],anticonvulsant; also recorded: significantly elevated
same,Temperature threshold for GTCS induced by hyperthermia vs vehicle,[2]; [22],anticonvulsant
same,Effective (anticonvulsant) dose against hyperthermia-induced seizures,[2]; Scn1a+/− mice,30 mg/kg
same,Temperature threshold for GTCS induced by hyperthermia vs vehicle,[2]; [23],dose‐dependently increased
same,Spontaneous GTCS frequency,"[14]; 2500 mg·kg−1 chow, oral subchronic, 60-h recording",significantly increased
same,Survival to P30 relative to controls,"[14]; 1400 and 2500 mg·kg−1 chow, oral",did not differ
same,Proportion of mice experiencing GTCS during observation period,"[14]; 1400 and 2500 mg·kg−1 chow, oral subchronic, 60-h recording",Neither dose of CBGA affected
same,Plasma concentration of CBGA on cotreatment with clobazam,[15]; [24],significantly increased
same,Plasma CBGA concentrations on cotreatment with clobazam,"[15]; subchronic, chow",no effect
"CCCc1cc(O)c(C/C=C(\C)CCC=C(C)C)c(O)c1 [CBGV, cannabigerivarin]",Temperature threshold for GTCS induced by hyperthermia vs vehicle,[2]; [23],Neither cannabigerol (CBG) nor cannabigerivarin (CBGV) affected thresholds
same,State of dosing preparation,[3],suspension
"CCCc1cc(O)c(C/C=C(\C)CCC=C(C)C)c(O)c1C(=O)O [CBGVA, cannabigerovarinic acid]",Temperature threshold for GTCS induced by hyperthermia vs vehicle,[2]; [22],significantly elevated
same,Effective (anticonvulsant) dose against hyperthermia-induced seizures,[2]; Scn1a+/− mice,100 mg/kg
Nc1nnc(-c2cccc(Cl)c2Cl)c(N)n1 [Lamotrigine],Effect on seizures in Scn1a+/− mice,[16],proconvulsant
same,Effect against MES-induced seizures,[17],anticonvulsant
"COc1ccc(S(=O)(=O)N2CCOCC2)cc1NC(=O)c1cc2c(s1)CCCC2 [ML‐186, reference compound]",EC80 concentration for GPR55 activation (pERK),[7],0.45 μM
O=C1CC(=O)N(c2ccccc2)c2cc(Cl)ccc2N1 [N‐desmethylclobazam],Plasma concentrations of N-desmethylclobazam on CBGA co-administration,[15]; [24],reduced
same,Plasma concentrations of N-desmethylclobazam when clobazam combined with CBGA,"[15]; subchronic, chow",significantly lower
"CN1C(=O)CC(=O)N(c2ccccc2)c2cc(Cl)ccc21 [clobazam, reference compound]",Temperature threshold for GTCS induced by hyperthermia vs vehicle,"[2]; 1 mg·kg−1 single i.p., Scn1a+/− mice",significantly elevated
same,Spontaneous GTCS frequency,"[14]; 80 mg clobazam·kg−1 chow, oral, 60-h recording",significantly reducing
same,Survival to P30,[14]; clobazam 80 mg·kg−1 chow alone or plus CBGA 1400 mg·kg−1 chow,neither treatment had any effect
same,Proportion of mice displaying GTCS,"[14]; clobazam 80 mg·kg−1 chow alone or plus CBGA 1400 mg·kg−1 chow, controls 63%",35%
same,Plasma clobazam concentrations on CBGA co-administration,[15]; [24],did not affect
"CCCC(CCC)C(=O)O [valproic acid, reference compound]","Protection against seizure activity, 6-Hz threshold test","[4]; 300 mg·kg−1, 15 min prior",100%
same,"Protection against seizure activity, MES threshold test",[18],100%
"CCCc1cc(O)c2c(c1)OC(C)(C)[C@@H]1CCC(C)=C[C@@H]21 [Δ^9‐THCV, tetrahydrocannabivarin]",Temperature threshold for GTCS induced by hyperthermia vs vehicle,"[2]; 3 mg·kg−1 single i.p., Scn1a+/− mice P14–16",proconvulsant
same,Effect against PTZ-induced seizures,[19],anticonvulsant effects
"lysophosphatidylinositol [LPI, reference compound]",EC80 concentration for GPR55 activation (pERK),[7],4 μM

# Source: paper PMC9292928 (British Journal of Pharmacology, 2021)
